Test results from ChEMBL document CHEMBL2040723, “1,4-dioxane, a suitable scaffold for the development of novel M₃ muscarinic receptor antagonists” (J Med Chem, 2012).
Activity calls are given as the source filed them. No cut-off for these calls is given here.

Columns and labels:
Rattus norvegicus [1] = test: Cardiovascular toxicity in anaesthetized Wistar rat assessed as changes in heart rate at 1 ug/kg, iv; type: organism-based; settings: in vivo, 0.001 mg/kg
Rattus norvegicus [2] = test: Reduction in volume induced contraction of iv dosed anaesthetized Wistar rat urinary bladder assessed as inhibition of AUC peaks from saline baseline; type: functional; settings: read-out: ID50 (the source's name)
[3] = Antagonist activity at muscarinic M4 receptor in guinea pig lung strips assessed as dissociation constant after 45 mins; type: functional, Cavia porcellus
Method in brief: (§1)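 Isolated guinea pig tissues: left atrium (M2), ileum (M3) and lung strips (putative M4). Antagonist dissociation constants were calculated by the Furchgott method and reported as pKB, as mean ± SEM of four to six independent experiments. Agonist reference for the tissue responses was bethanechol.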

Cavia porcellus [4] = species: Cavia porcellus; test: Intrinsic activity at muscarinic M3 receptor in guinea pig ileum after 45 mins relative to bethanechol; type: tissue-based
Method in brief: (§2)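 Guinea pig left atrium (M2) and ileum (M3) preparations. Intrinsic activity is the ratio of the compound's maximum response to the maximum response of bethanechol in that tissue. The pD2 is the −log of the agonist concentration giving 50% of the maximum response attainable in the tissue.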

[5] = molecular target: T1, Muscarinic acetylcholine receptor M5 (Homo sapiens, UniProt P08912); test: Displacement of [3H]N-methylscopolamine from human muscarinic M5 receptor expressed in CHO cells after 120 mins by scintillation counting; type: cell-based
T1 sequence (P08912 whole entry): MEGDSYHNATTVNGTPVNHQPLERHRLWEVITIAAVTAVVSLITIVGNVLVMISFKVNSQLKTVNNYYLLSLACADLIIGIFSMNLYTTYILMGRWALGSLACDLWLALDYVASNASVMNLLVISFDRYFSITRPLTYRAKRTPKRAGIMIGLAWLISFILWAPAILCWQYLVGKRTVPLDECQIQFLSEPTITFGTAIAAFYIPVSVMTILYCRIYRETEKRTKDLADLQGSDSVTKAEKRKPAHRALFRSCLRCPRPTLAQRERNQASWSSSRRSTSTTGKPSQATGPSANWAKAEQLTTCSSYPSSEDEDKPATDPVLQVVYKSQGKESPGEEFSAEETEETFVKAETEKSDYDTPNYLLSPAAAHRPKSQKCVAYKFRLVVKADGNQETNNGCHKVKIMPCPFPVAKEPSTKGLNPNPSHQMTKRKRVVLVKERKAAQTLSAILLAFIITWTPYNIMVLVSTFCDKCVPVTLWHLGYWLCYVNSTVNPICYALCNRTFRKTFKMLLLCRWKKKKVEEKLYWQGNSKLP

[6] = Antagonist activity at muscarinic M3 receptor in guinea pig ileum assessed as dissociation constant after 45 mins; type: functional, Cavia porcellus; method in brief: as §1
[7] = Antagonist activity at muscarinic M2 receptor in guinea pig left atrium assessed as dissociation constant after 45 mins; type: functional, Cavia porcellus, Cardiac atrium; method in brief: as §1
[8] = Antagonist activity at muscarinic M1 receptor in rabbit vas deferens assessed as dissociation constant after 45 mins; type: functional, Oryctolagus cuniculus
[9] = molecular target: T2, Muscarinic acetylcholine receptor M2 (Homo sapiens, UniProt P08172); test: Displacement of [3H]N-methylscopolamine from human muscarinic M2 receptor expressed in CHO cells after 120 mins by scintillation counting; type: cell-based
T2 sequence (P08172 whole entry): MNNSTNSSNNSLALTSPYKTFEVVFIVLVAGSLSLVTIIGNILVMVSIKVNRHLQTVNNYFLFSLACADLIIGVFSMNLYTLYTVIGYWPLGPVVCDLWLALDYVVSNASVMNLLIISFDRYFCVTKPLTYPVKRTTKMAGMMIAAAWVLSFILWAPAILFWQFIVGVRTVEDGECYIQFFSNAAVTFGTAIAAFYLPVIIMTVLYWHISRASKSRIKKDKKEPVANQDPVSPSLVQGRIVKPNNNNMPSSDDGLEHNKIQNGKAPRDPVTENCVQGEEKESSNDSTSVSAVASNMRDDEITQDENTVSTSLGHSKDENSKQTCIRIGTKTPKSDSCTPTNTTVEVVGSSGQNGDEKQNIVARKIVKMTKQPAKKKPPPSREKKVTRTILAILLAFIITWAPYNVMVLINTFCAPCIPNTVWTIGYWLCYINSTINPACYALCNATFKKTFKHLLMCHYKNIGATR

Cavia porcellus [10] = species: Cavia porcellus; test: Intrinsic activity at muscarinic M2 receptor in guinea pig left atrium after 45 mins relative to bethanechol; type: tissue-based; settings: Cardiac atrium; method in brief: as §2
Rattus norvegicus [11] = test: Cardiovascular toxicity in anaesthetized Wistar rat assessed as changes in mean arterial pressure at 1 ug/kg, iv; type: organism-based, Artery; settings: in vivo, 0.001 mg/kg
Rattus norvegicus [12] = test: Reduction in volume induced contraction of iv dosed anaesthetized Wistar rat urinary bladder assessed as inhibition of VIBC amplitudes relative to untreated control; type: functional
[13] = Agonist potency at muscarinic M3 receptor in guinea pig ileum after 45 mins; type: functional, Cavia porcellus
Method in brief: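 Isolated guinea pig ileum (M3) functional assay. pD2 is the −log of the agonist concentration giving 50% of the maximum response attainable in that tissue. Intrinsic activity is the ratio of the agonist's maximum response to that of bethanechol. Results are mean ± SEM of four to six independent experiments.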

Cavia porcellus [14] = species: Cavia porcellus; test: Antagonist activity at muscarinic M4 receptor in guinea pig lung strips up to 10 uM after 45 mins; type: functional
Method in brief: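 Guinea pig lung strips (putative M4) were tested for agonist activity and then for antagonism at concentrations up to 10 μM. Dissociation constants (pKB) were calculated by the Furchgott method from four to six independent experiments.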

Cavia porcellus [15] = species: Cavia porcellus
[16] = molecular target: T3, Muscarinic acetylcholine receptor M4 (Homo sapiens, UniProt P08173); test: Displacement of [3H]N-methylscopolamine from human muscarinic M4 receptor expressed in CHO cells after 120 mins by scintillation counting; type: cell-based
T3 sequence (P08173 whole entry): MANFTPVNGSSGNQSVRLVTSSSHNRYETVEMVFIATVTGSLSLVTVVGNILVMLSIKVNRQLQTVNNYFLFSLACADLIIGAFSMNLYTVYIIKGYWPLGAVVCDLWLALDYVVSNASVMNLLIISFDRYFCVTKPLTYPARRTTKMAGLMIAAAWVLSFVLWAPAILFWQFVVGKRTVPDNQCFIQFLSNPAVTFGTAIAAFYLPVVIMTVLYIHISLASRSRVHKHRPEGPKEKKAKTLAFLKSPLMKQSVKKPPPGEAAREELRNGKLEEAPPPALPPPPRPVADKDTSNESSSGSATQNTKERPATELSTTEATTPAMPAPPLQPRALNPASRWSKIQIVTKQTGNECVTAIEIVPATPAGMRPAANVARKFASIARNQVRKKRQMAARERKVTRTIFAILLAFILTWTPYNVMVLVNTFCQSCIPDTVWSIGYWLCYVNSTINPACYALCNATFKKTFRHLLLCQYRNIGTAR

[17] = Agonist potency at muscarinic M2 receptor in guinea pig left atrium after 45 mins; type: functional, Cavia porcellus, Cardiac atrium

## C[N+](C)(C)C[C@H]1COCC(c2ccccc2)(c2ccccc2)O1.[I-]
Rattus norvegicus [1]
  Activity: 5%
Rattus norvegicus [2]
  ED50: 0.201 mg/kg
[3]
  pKb: 6.7
Cavia porcellus [4]
  Intrinsic activity: 0
[5]
  Ki: 0.0017 µM
[6]
  pKb: 8.52
[7]
  pKb: 7.31
[8]
  pKb: 8.86
[9]
  Ki: 0.00282 µM
Cavia porcellus [10]
  Intrinsic activity: 0
Rattus norvegicus [11]
  Activity: -12%
Rattus norvegicus [12]
  Imax: 96%

## C[N+](C)(C)C[C@@H]1COCC(c2ccccc2)(c2ccccc2)O1.[I-]
[3]
  pKb: 6.62
Cavia porcellus [4]
  Intrinsic activity: 0
[5]
  Ki: 0.107 µM
[7]
  pKb: 6.67
[9]
  Ki: 0.0331 µM
Cavia porcellus [10]
  Intrinsic activity: 0

## CN(C)C[C@H]1COCC(c2ccccc2)(c2ccccc2)O1.O=C(O)C(=O)O
[3]
  pKb: 6.94
Cavia porcellus [4]
  Intrinsic activity: 0
[5]
  Ki: 0.00182 µM
[7]
  pKb: 7.63
[9]
  Ki: 0.00977 µM
Cavia porcellus [10]
  Intrinsic activity: 0

## CN(C)C[C@@H]1COCC(c2ccccc2)(c2ccccc2)O1.O=C(O)C(=O)O
Cavia porcellus [4]
  Intrinsic activity: 0
[5]
  Ki: 0.0813 µM
[7]
  pKb: 7
[9]
  Ki: 0.0955 µM
Cavia porcellus [10]
  Intrinsic activity: 0

## CN(C)C[C@@H]1COC(c2ccccc2)(c2ccccc2)O1.O=C(O)C(=O)O
[6]
  pKb: 6.38
[7]
  pKb: 7.11

## C[C@H]1COC[C@@H](C[N+](C)(C)C)O1.[I-]
Cavia porcellus [4]
  Intrinsic activity: 1
[13]
  pD2: 7.34
Cavia porcellus [10]
  Intrinsic activity: 1

## C[N+](C)(C)CC1COCC(c2ccccc2)(c2ccccc2)O1.[I-] (racemic)
[3]
  pKb: 7.77
Cavia porcellus [4]
  Intrinsic activity: 0
[5]
  Ki: 0.00437 µM
[6]
  pKb: 8.34
[7]
  pKb: 8.21
[9]
  Ki: 0.00575 µM
Cavia porcellus [10]
  Intrinsic activity: 0

## CN(C)CC1COCC(c2ccccc2)(c2ccccc2)O1.O=C(O)C(=O)O (racemic)
Rattus norvegicus [1]
  Activity: 4%
Rattus norvegicus [2]
  ED50: 0.134 mg/kg
[3]
  pKb: 7.02
Cavia porcellus [4]
  Intrinsic activity: 0
[5]
  Ki: 0.00537 µM
[6]
  pKb: 8.24
[7]
  pKb: 6.95
[8]
  pKb: 7.86
[9]
  Ki: 0.0166 µM
Cavia porcellus [10]
  Intrinsic activity: 0
Rattus norvegicus [11]
  Activity: -18%
Rattus norvegicus [12]
  Imax: 72%

## CC[C@H]1COC[C@@H](C[N+](C)(C)C)O1.[I-] (relative stereo)
Cavia porcellus [14]
  Activity: inactive
Cavia porcellus [15]
  pD2: inactive
Cavia porcellus [4]
  Intrinsic activity: 1
[5]
  Ki: 26.3 µM
[13]
  pD2: 4.82
[9]
  Ki: 6.31 µM
Cavia porcellus [10]
  Intrinsic activity: 1
[16]
  Ki: 25.1 µM
[17]
  pD2: 5.62

## CC[C@@H]1COC[C@@H](C[N+](C)(C)C)O1.[I-] (relative stereo)
Cavia porcellus [14]
  Activity: inactive
Cavia porcellus [15]
  pD2: inactive
Cavia porcellus [4]
  Intrinsic activity: 1
[5]
  Ki: > 100 µM
[13]
  pD2: 5.19
[9]
  Ki: 18.2 µM
Cavia porcellus [10]
  Intrinsic activity: 0.7
[16]
  Ki: > 100 µM
[17]
  pD2: 5.45

## C[N+](C)(C)C[C@@H]1COC[C@H](c2ccccc2)O1.[I-] (relative stereo)
[3]
  pKb: 5.24
Cavia porcellus [4]
  Intrinsic activity: 0
[7]
  pKb: 5.56
Cavia porcellus [10]
  Intrinsic activity: 0
[16]
  Ki: 12.3 µM

## C[N+](C)(C)C[C@@H]1COC[C@@H](c2ccccc2)O1.[I-] (relative stereo)
[3]
  pKb: <5
Cavia porcellus [4]
  Intrinsic activity: 0
[6]
  pKb: <5
[7]
  pKb: 5.14
Cavia porcellus [10]
  Intrinsic activity: 0
[16]
  Ki: 29.5 µM

## C[N+](C)(C)C[C@@H]1COC[C@H](C(c2ccccc2)c2ccccc2)O1 (relative stereo)
[5]
  Ki: 7.59 µM
[9]
  Ki: 28.2 µM
[16]
  Ki: 11.2 µM

## C[N+](C)(C)C[C@@H]1COC[C@@H](C(c2ccccc2)c2ccccc2)O1 (relative stereo)
[5]
  Ki: 31.6 µM
[9]
  Ki: 79.4 µM
[16]
  Ki: 17 µM

## C[N+]1(C)CCC(OC(=O)C(c2ccccc2)c2ccccc2)CC1.[I-] [4-DAMP]
[3]
  pKb: 9.4
[6]
  pKb: 9.02
[7]
  pKb: 8

## COc1ccccc1CNCCCCCCNCCCCCCCCNCCCCCCNCc1ccccc1OC [METHOCTRAMINE]
[3]
  pKb: 7.6
[6]
  pKb: 6.3
[7]
  pKb: 7.8

## CCN(CC)CC#CCOC(=O)C(O)(c1ccccc1)C1CCCCC1 (stereo not given) [OXYBUTYNIN]
Rattus norvegicus [1]
  Activity: 7%
Rattus norvegicus [2]
  ED50: 0.347 mg/kg
Cavia porcellus [4]
  Intrinsic activity: 0
Cavia porcellus [10]
  Intrinsic activity: 0
Rattus norvegicus [11]
  Activity: 20%
Rattus norvegicus [12]
  Imax: 75%
